# Where “and” joins values, the source holds several entries; their conditions need not be identical. Identical values can stand only once. Like-named read-outs stand apart in the source and are kept apart here.
# Assays:
# [1] = for 3,4-dimethylbenzenesulfonate; cited from earlier work
# [2] = Viscosity measurements of hydrotrope solutions; assay type: physicochemical; conditions: 20 wt % hydrotrope in 1 M KCl, rotational rheometer
# Method in brief: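 Rotational rheometer with concentric cylinder geometry over shear rates of 10 to 100/s. Solutions tested: 1 M KCl, 20 wt % NaXS and 20 wt % NapTS.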
# [3] = cited from earlier work; for Dred, previously reported: aqueous solution
# [4] = Hydraulic radius calculated with the Stokes-Einstein equation; assay type: physicochemical; conditions: from Dred CV, 298K
# Method in brief: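 Stokes–Einstein estimate that uses Dred from the CV fits, the measured solution viscosity and T = 298 K. Viscosities come from a concentric-cylinder rotational rheometer (KCl-based solutions) or a calibrated Ubbelohde glass viscometer (1 M H2SO4 and 15 wt % proline).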
# [5] = Linear sweep voltammetry with rotating disk electrode; assay type: physicochemical; conditions: for Dox (LSV): oxidized species
# [6] = Cyclic voltammetry; assay type: physicochemical; conditions: for Dred (CV): 1 mM; for Dox (CV): oxidized species
# Method in brief: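 Three-electrode cell: 3 mm glassy carbon working electrode (0.0707 cm2), Ag/AgCl in 3 M KCl reference, Pt wire counter. Electrode polished with 0.05 μm alumina and rinsed with water and methanol. Nitroxide starts at 1 mM; hydrotrope electrolytes readjusted to pH 7.0 (HCl) or, for the disulfonate, to about 0 (H2SO4). Triplicate CVs at 0.001–1 V/s, three cycles per rate.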
# [7] = Electrochemical impedance spectroscopy; assay type: physicochemical
# Method in brief: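 Glassy carbon rotating disk (5 mm; 0.196 cm2) with Ag/AgCl reference and Pt wire counter; polished as for CV. Solutions hold 1 mM reduced radical plus 1 mM oxidised form, made by bulk electrolysis at 0.75 V vs Ag/AgCl for 5–10 h. Run at open-circuit potential, 2500 rpm, 10 mV amplitude, 0.5–100000 Hz. Rct comes from a Nyquist fit, then j0, then k0 assuming α = 0.5.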
# [8] = cited from earlier work
molecule,measurement,setting,value
sodium xylenesulfonate [NaXS],pKA,[1],10.36
same,viscosity of solution,[2],1.8 × 10^–3 Pa·s
"CC1(C)CC(O)CC(C)(C)N1[O] [4-OH-TEMPO, 4-OH-TEMPO free radical]","Dred, previously reported",[3]; ref 11,29.5 × 10^–6 cm^2/s
same,"Dred, previously reported",[3]; ref 42,7.7 × 10^–6 cm^2/s
same,formal reduction potential E0',[3]; circumneutral pH,0.59 V vs Ag/AgCl
same,hydraulic radius,[4]; 20 wt % NaXS,3.7 Å
same,hydraulic radius,[4]; 20 wt % NapTS,2.7 Å
same,hydraulic radius,[4]; no hydrotrope (1 M KCl),3.3 Å
same,Dred (LSV),"[5]; 1 M KCl, no hydrotrope",10.53 × 10^–6 cm^2/s
same,standard rate constant k0 (LSV),"[5]; 1 M KCl, no hydrotrope",0.09 ± 0.07 cm/s
same,Dred (LSV),[5]; 20 wt % NaXS in 1 M KCl,6.63 × 10^–6 cm^2/s
same,standard rate constant k0 (LSV),[5]; 20 wt % NaXS in 1 M KCl,0.12 ± 0.11 cm/s
same,Dred (LSV),[5]; 20 wt % NapTS in 1 M KCl,8.53 × 10^–6 cm^2/s
same,standard rate constant k0 (LSV),[5]; 20 wt % NapTS in 1 M KCl,0.32 ± 0.33 cm/s
same,Dox (LSV),"[5]; 1 M KCl, no hydrotrope",6.03 × 10^–6 cm^2/s
same,Dox (LSV),[5]; 20 wt % NaXS in 1 M KCl,3.76 × 10^–6 cm^2/s
same,Dox (LSV),[5]; 20 wt % NapTS in 1 M KCl,4.40 × 10^–6 cm^2/s
same,formal reduction potential E0',"[6]; 1 M KCl, no hydrotrope",0.59 ± 0.00 V vs Ag/AgCl and 0.59 V vs Ag/AgCl
same,Dred (CV),"[6]; 1 M KCl, no hydrotrope",7.00 ± 0.24 × 10^–6 cm^2/s
same,standard rate constant k0 (CV),"[6]; 1 M KCl, no hydrotrope, glassy carbon electrode",0.35 ± 0.14 cm/s
same,standard rate constant k0 (CV),[6]; 20 wt % NaXS in 1 M KCl,0.48 ± 0.19 cm/s
same,Dred (CV),[6]; 20 wt % NaXS in 1 M KCl,3.33 ± 0.04 × 10^–6 cm^2/s
same,formal reduction potential E0',"[6]; 20 wt % NaXS in 1 M KCl, vs Ag/AgCl",0.59 ± 0.01 V
same,standard rate constant k0 (CV),[6]; 20 wt % NapTS in 1 M KCl,0.95 ± 0.07 cm/s
same,Dred (CV),[6]; 20 wt % NapTS in 1 M KCl,4.27 ± 0.14 × 10^–6 cm^2/s
same,formal reduction potential E0',"[6]; 20 wt % NapTS in 1 M KCl, vs Ag/AgCl",0.59 ± 0.00 V
same,standard rate constant k0 (CV),[6]; 20 wt % urea in 1 M KCl,0.78 ± 0.16 cm/s
same,Dred (CV),[6]; 20 wt % urea in 1 M KCl,5.90 ± 0.07 × 10^–6 cm^2/s
same,formal reduction potential E0',"[6]; 20 wt % urea in 1 M KCl, vs Ag/AgCl",0.59 ± 0.00 V
same,Dox (CV),"[6]; 1 M KCl, no hydrotrope",6.82 ± 0.32 × 10^–6 cm^2/s
same,Dox (CV),[6]; 20 wt % NaXS in 1 M KCl,3.50 ± 0.11 × 10^–6 cm^2/s
same,Dox (CV),[6]; 20 wt % NapTS in 1 M KCl,4.92 ± 0.15 × 10^–6 cm^2/s
same,Dox (CV),[6]; 20 wt % urea in 1 M KCl,5.55 ± 0.12 × 10^–6 cm^2/s
same,standard rate constant k0 (EIS),"[7]; 1 M KCl, no hydrotrope",0.08 ± 0.00 cm/s
same,standard rate constant k0 (EIS),[7]; 20 wt % NaXS in 1 M KCl,0.29 ± 0.11 cm/s
same,standard rate constant k0 (EIS),[7]; 20 wt % NapTS in 1 M KCl,0.12 ± 0.01 cm/s
"Cc1cc2nc3c(=O)[nH]c(=O)nc-3n(C[C@H](O)[C@H](O)[C@H](O)COP(=O)(O)O)c2cc1C [FMN, riboflavin-5′-monophosphate]",aqueous solubility,"[8]; 1.0 M KOH, no hydrotrope",0.1 M
"Oc1ccc(O)cc1 [hydroquinone, benzene-1,4-diol, reference compound]",solubility,"[8]; deionized water, 4.0 M urea",1.5 M
